In ChEMBL document CHEMBL1156857, “N-Acetamideindolecarboxylic acid allosteric 'finger-loop' inhibitors of the hepatitis C virus NS5B polymerase: discovery and initial optimization studies” (Bioorg Med Chem Lett, 2010) one finds IC50 and EC50 data, which are given here for 46 compounds.

Experiment [1] can be described thus: Inhibition of histidine-tagged HCV NS5Bdelta21 by scintillation proximity assay. More on the design: species or system Hepacivirus hominis. Summed up: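 Soluble truncated NS5B at 12 nM. Reaction contains 0.01% w/v BSA, with no dodecyl-β-D-maltoside or IGEPAL. Other conditions follow an earlier method. IC50 is the mean of duplicate experiments on two separate weighings.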

Another experiment relates to Hepatitis C virus. As to the kind of experiment: Antiviral activity against Hepatitis C virus subtype 1b infected in human Huh7 cells assessed as inhibition of viral RNA replication. Format: functional, organism-based, Hepacivirus hominis, genotype 1b, Huh-7. The following applies: for pEC50: Hepatitis C virus, genotype 1b, Huh-7, read-out: EC50. Summed up:
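Stable subgenomic HCV genotype 1b replicon in Huh-7 cells carrying a modified luciferase reporter. EC50 from duplicate or more determinations. Some inhibitors were also run in a 72 h replicon format, with HCV RNA normalized to total cellular RNA. Cytotoxicity checked as TC50.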

Experiment [2] is described as follows: Inhibition of calf thymus DNA-directed RNA polymerase 2. Set-up: species or system Bos taurus.

pEC50, pIC50: −log10 of the molar value.

As to `O=C(O)c1ccc2c(c1)nc(-c1ccoc1)n2C1CCCCC1`, in experiment [1], the pIC50 is 5.96. Also, in the experiment with Hepatitis C virus (huh-7), the EC50 entry is “Not Active”.

As to `O=C(O)c1ccc2c(C3CCCCC3)c(-c3ccoc3)[nH]c2c1`, the pIC50 in experiment [1] is 7.52. Further, in the experiment with Hepatitis C virus, the pEC50 is 5.17.

Turning to `Cn1c(-c2ccoc2)c(C2CCCCC2)c2ccc(C(=O)N[C@@H](Cc3c[nH]c4ccc(O)cc34)c3cscn3)cc21`, the pIC50 in experiment [1] is 7.00. Further, the negative-log EC50 (pEC50) in the experiment with Hepatitis C virus is 7.30.

As for `CN(CCc1ccncc1)C(=O)Cn1c(-c2ccoc2)c(C2CCCCC2)c2ccc(C(=O)O)cc21`, the pIC50 in experiment [2] was less than 3.60; in experiment [1] it was 7.52. For the same compound, the negative-log EC50 (pEC50) in the experiment on Hepatitis C virus was 6.20.

As to `O=C(O)c1ccc2c(C3CCCCC3)c(-c3ccoc3)n(CC(=O)N3CCCC3)c2c1`, the negative-log IC50 (pIC50) was less than 3.60 in experiment [2] and 7.40 in experiment [1].

For `CCN(Cc1ccncc1)C(=O)Cn1c(-c2ccoc2)c(C2CCCCC2)c2ccc(C(=O)O)cc21`, the values for the pIC50 in experiment [2] and in experiment [1] were less than 3.60 and 7.40, respectively.

Regarding `CCN(CC)CCN(C)C(=O)Cn1c(-c2ccoc2)c(C2CCCCC2)c2ccc(C(=O)O)cc21`, the negative logarithm of the IC50 (pIC50) in experiment [2] is less than 3.60; in experiment [1], 7.52. The pEC50 in the experiment with Hepatitis C virus was 6.34.

On to `CN(C)CCCN(C)C(=O)Cn1c(-c2ccoc2)c(C2CCCCC2)c2ccc(C(=O)O)cc21`, for which the pIC50 in experiment [2] was less than 3.60; in experiment [1], 7.70. Further, the pEC50 with Hepatitis C virus is 6.24.

`Cc1cccc(C)c1Cn1c(-c2ccoc2)c(C2CCCCC2)c2ccc(C(=O)O)cc21` gave a pIC50 in experiment [1] of less than 3.86.

With `O=C(O)c1ccc2c(C3CCCCC3)c(-c3ccoc3)n(Cc3ccccc3)c2c1`, in experiment [1], the pIC50 is 6.60.

As for `O=C(O)c1ccc2c(C3CCCCC3)c(-c3ccoc3)n(CC(=O)N3CCN(CCO)CC3)c2c1`, the values for the negative logarithm of the IC50 (pIC50) in experiment [2] and in experiment [1] were less than 3.60 and 7.70, respectively. In addition, the pEC50 in the experiment with Hepatitis C virus was 5.89.

For the compound `O=C(O)c1ccc2c(C3CCCCC3)c(-c3ccoc3)n(CC(=O)N3CCC(CCO)CC3)c2c1`, the results for the pIC50 in experiment [2] and in experiment [1] were less than 3.60 and 7.15, respectively. The pEC50 with Hepatitis C virus was 5.89.

On to `Cc1ccccc1Cn1c(-c2ccoc2)c(C2CCCCC2)c2ccc(C(=O)O)cc21`, for which the negative-log IC50 (pIC50) in experiment [1] is 6.54.

In the case of `COCCN(C)C(=O)Cn1c(-c2ccoc2)c(C2CCCCC2)c2ccc(C(=O)O)cc21`, the pIC50 in experiment [2] is less than 3.60; in experiment [1], 7.30. Besides, the pEC50 in the experiment on Hepatitis C virus was 5.89.

In the case of `O=C(O)c1ccc2c(C3CCCCC3)c(-c3ccccn3)n(CC(=O)N3CCOCC3)c2c1`, the negative logarithm of the IC50 (pIC50) in experiment [2] is less than 3.60.

Take `O=C(O)c1ccc2c(C3CCCCC3)c(-c3cnccn3)n(CC(=O)N3CCOCC3)c2c1`: the negative-log IC50 (pIC50) in experiment [2] is less than 3.60; in experiment [1], 7.00.

With `O=C(O)c1ccc(Cn2c(-c3ccoc3)c(C3CCCCC3)c3ccc(C(=O)O)cc32)cc1`, the pIC50 in experiment [1] was 7.40.

In experiment [1], `O=C(O)c1ccc2c(C3CCCCC3)c(-c3ccoc3)n(CCO)c2c1` gave a pIC50 of 7.00. In addition, the pEC50 in the experiment on Hepatitis C virus is less than 5.00.

As for `CCn1c(-c2ccoc2)c(C2CCCCC2)c2ccc(C(=O)O)cc21`, in experiment [1], the negative-log IC50 (pIC50) was 7.15. Besides, in the experiment on Hepatitis C virus, the negative logarithm of the EC50 (pEC50) is less than 5.00.

In the case of `C=CCn1c(-c2ccoc2)c(C2CCCCC2)c2ccc(C(=O)O)cc21`, the negative logarithm of the IC50 (pIC50) in experiment [1] was 7.10. The pEC50 in the experiment with Hepatitis C virus was less than 5.00.

In the case of `CNC(=O)Cn1c(-c2ccoc2)c(C2CCCCC2)c2ccc(C(=O)O)cc21`, the results for the pIC50 in experiment [2] and in experiment [1] were less than 3.60 and 7.30, respectively. Moreover, the pEC50 in the experiment with Hepatitis C virus was 5.70.

Regarding `CN(C(=O)Cn1c(-c2ccoc2)c(C2CCCCC2)c2ccc(C(=O)O)cc21)C1CCCCC1`, the pIC50 is less than 3.60 in experiment [2] and 6.96 in experiment [1].

On to `CC(C)N(C(=O)Cn1c(-c2ccoc2)c(C2CCCCC2)c2ccc(C(=O)O)cc21)C(C)C`, for which the pIC50 in experiment [2] is less than 3.60; in experiment [1], 7.15. In addition, the pEC50 with Hepatitis C virus is 5.64.

Consider `O=C(O)c1cccc(Cn2c(-c3ccoc3)c(C3CCCCC3)c3ccc(C(=O)O)cc32)c1`, for which, in experiment [1], the pIC50 was 7.15.

In experiment [1], `CCOC(=O)Cn1c(-c2ccoc2)c(C2CCCCC2)c2ccc(C(=O)O)cc21` gave a negative logarithm of the IC50 (pIC50) of 7.05. For the same compound, the negative logarithm of the EC50 (pEC50) with Hepatitis C virus was 5.07.

`O=C(O)CCn1c(-c2ccoc2)c(C2CCCCC2)c2ccc(C(=O)O)cc21` gave a pIC50 in experiment [1] of 6.68.

As to `CC(C)NC(=O)Cn1c(-c2ccoc2)c(C2CCCCC2)c2ccc(C(=O)O)cc21`, the pIC50 in experiment [2] is less than 3.60; in experiment [1], 7.30.

For `O=C(Cn1c(-c2ccoc2)c(C2CCCCC2)c2ccc(C(=O)O)cc21)NCC1CCCCC1`, the negative logarithm of the IC50 (pIC50) is less than 3.60 in experiment [2] and 6.92 in experiment [1].

On to `O=C(Cn1c(-c2ccoc2)c(C2CCCCC2)c2ccc(C(=O)O)cc21)NCc1ccccc1`, for which the pIC50 was less than 3.60 in experiment [2] and 7.22 in experiment [1].

As for `O=C(O)c1ccc2c(C3CCCCC3)c(-c3ccoc3)n(CC(=O)N3CCCCC3)c2c1`, the pIC50 in experiment [2] was less than 3.60; in experiment [1], 7.40. In addition, in the experiment with Hepatitis C virus, the pEC50 was 6.09.

In experiment [1], `O=C(O)Cn1c(-c2ccoc2)c(C2CCCCC2)c2ccc(C(=O)O)cc21` had a negative logarithm of the IC50 (pIC50) of 7.22.

In experiment [2], `O=C(O)c1ccc2c(C3CCCCC3)c(-c3ccccn3)n(CC(=O)N3CCC(N4CCCC4)CC3)c2c1` had a pIC50 of less than 3.60.

`O=C(O)c1ccc2c(C3CCCCC3)c(-c3ccoc3)n(CC(=O)N3CCC(O)CC3)c2c1`: the negative logarithm of the IC50 (pIC50) in experiment [2] is less than 3.60; in experiment [1], 7.70. In addition, in the experiment on Hepatitis C virus, the negative-log EC50 (pEC50) was 5.70.

`Nc1ccccc1Cn1c(-c2ccoc2)c(C2CCCCC2)c2ccc(C(=O)O)cc21` had a negative-log IC50 (pIC50) in experiment [1] of 7.05. Also, the negative-log EC50 (pEC50) with Hepatitis C virus was 5.54.

As to `O=C(O)c1ccc2c(C3CCCCC3)c(-c3ccoc3)n(CC(=O)N3CCC(C(=O)O)CC3)c2c1`, the results for the pIC50 in experiment [2] and in experiment [1] were less than 3.60 and 7.52, respectively. The negative-log EC50 (pEC50) in the experiment with Hepatitis C virus was less than 4.03.

Consider `O=C(Cn1c(-c2ccoc2)c(C2CCCCC2)c2ccc(C(=O)O)cc21)Nc1ccccc1`, for which the negative-log IC50 (pIC50) in experiment [2] was less than 3.60; in experiment [1], 7.10.

In the case of `CN(C)C(=O)Cn1c(-c2cnccn2)c(C2CCCCC2)c2ccc(C(=O)O)cc21`, the pIC50 in experiment [2] was less than 3.60; in experiment [1], 6.80.

For the compound `CN(C)CCN(C)C(=O)Cn1c(-c2ccoc2)c(C2CCCCC2)c2ccc(C(=O)O)cc21`, the negative-log IC50 (pIC50) in experiment [2] was less than 3.60; in experiment [1] it was 7.70. In addition, the negative-log EC50 (pEC50) in the experiment with Hepatitis C virus is 6.36.

Consider `C=C(C)n1c(-c2ccoc2)c(C2CCCCC2)c2ccc(C(=O)O)cc21`, for which the pIC50 in experiment [1] is 6.44. In addition, the pEC50 with Hepatitis C virus is less than 5.00.

`NC(=O)Cn1c(-c2ccoc2)c(C2CCCCC2)c2ccc(C(=O)O)cc21`: the negative-log IC50 (pIC50) in experiment [1] is 7.40. Moreover, in the experiment with Hepatitis C virus, the pEC50 was 5.62.

Take `COCCNC(=O)Cn1c(-c2ccoc2)c(C2CCCCC2)c2ccc(C(=O)O)cc21`: the pIC50 in experiment [2] was less than 3.60; in experiment [1] it was 7.30.

For `Nc1cccc(Cn2c(-c3ccoc3)c(C3CCCCC3)c3ccc(C(=O)O)cc32)c1`, the pIC50 in experiment [1] is 6.89. Also, the negative-log EC50 (pEC50) in the experiment with Hepatitis C virus is less than 5.10.

Regarding `O=C(O)c1ccc2c(C3CCCCC3)c(-c3ccoc3)n(Cc3ccccn3)c2c1`, the pIC50 in experiment [1] was 6.89.

As for `CCCN(C)C(=O)Cn1c(-c2ccoc2)c(C2CCCCC2)c2ccc(C(=O)O)cc21`, the pIC50 in experiment [2] was less than 3.60; in experiment [1] it was 7.30. The pEC50 with Hepatitis C virus was 5.77.

For `CC(C)N(C)C(=O)Cn1c(-c2ccoc2)c(C2CCCCC2)c2ccc(C(=O)O)cc21`, the figures for the pIC50 in experiment [2] and in experiment [1] were less than 3.60 and 7.52, respectively. For the same compound, in the experiment with Hepatitis C virus, the pEC50 was 6.10.

In the case of `CC(C(=O)O)n1c(-c2ccoc2)c(C2CCCCC2)c2ccc(C(=O)O)cc21` (racemic), the negative-log IC50 (pIC50) in experiment [1] is 5.55.
